According to ChEMBL document CHEMBL5678817, “FTBMT, a Novel and Selective GPR52 Agonist, Demonstrates Antipsychotic-Like and Procognitive Effects in Rodents, Revealing a Potential Therapeutic Agent for Schizophrenia” (J Pharmacol Exp Ther, 2017):
pEC50: −log10 of the molar value. Calls of active or inactive are those of the source. The calls are words filed in the database; no cut-off is given here.

Experiments:
[1] = biological target: G-protein coupled receptor 52 (Homo sapiens, UniProt Q9Y2T5); experiment: Agonist activity at human GPR52 expressed in CHO cells assessed as increase in intracellular cAMP level incubated for 30 mins by Alphascreen assay; assay type: functional, cell-based
Procedure, shortened: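 CHO cells stably expressing human, mouse or rat GPR52, plus naïve CHO cells, at 10,000 cells/well. Stimulated in cAMP assay buffer for 30 min at 37 °C. Intracellular cAMP read by AlphaScreen.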

[2] = biological target: Polyunsaturated fatty acid 5-lipoxygenase (Homo sapiens) (UniProt P09917); experiment: Inhibition of […] (unknown origin) at 10 uM relative to control
Procedure, shortened: (§1)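 Enzyme activity assays from the same 98-target biochemical panel. Single test concentration of 10 µM. Read-out is % inhibition of enzyme activity relative to control; negative percentages indicate activation of the enzyme.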

[3] = biological target: MAO-B (amine oxidase [flavin-containing] B) (Homo sapiens, UniProt P27338); experiment: Inhibition of MAO-B (unknown origin) at 10 uM relative to control; procedure, shortened: as §1
[4] = biological target: Nitric oxide synthase, inducible (Homo sapiens) (UniProt P35228); experiment: Inhibition of iNOS (unknown origin) at 10 uM relative to control
Procedure, shortened: (§2)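 Binding and enzyme panel run by an outside contractor against receptors, ion channels and enzymes. Each assay used a single 10 μM test concentration, and results are expressed as percent inhibition. A negative value means stimulation of receptor activity or activation of enzyme activity.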

[5] = biological target: Phosphodiesterase 3 (Homo sapiens) (UniProt Q14432+Q13370); experiment: Inhibition of PDE3 (unknown origin) at 10 uM relative to control; assay type: protein assay; procedure, shortened: as §1
[6] = biological target: Phosphodiesterase 6 (Homo sapiens) (UniProt Q13956+P18545+P35913+O43924+P16499+P51160); experiment: Inhibition of PDE6 (unknown origin) at 10 uM relative to control; assay type: protein assay; procedure, shortened: as §1
Homo sapiens [7] = species: Homo sapiens; experiment: Inhibition of EGF receptor (unknown origin) at 10 uM relative to control; procedure, shortened: as §1
[8] = biological target: 3-oxo-5-alpha-steroid 4-dehydrogenase 1 (Homo sapiens) (UniProt P18405); experiment: Inhibition of Steroid 5alpha-reductase 1 (unknown origin) at 10 uM relative to control; procedure, shortened: as §2
[9] = biological target: Adenosine receptor A1 (Homo sapiens) (UniProt P30542); experiment: Inhibition of Adenosine A1 receptor (unknown origin) at 10 uM relative to control
Procedure, shortened: (§3)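 Single-point screen at 10 μM across receptor, ion channel and enzyme binding or activity assays. Expressed as percent inhibition versus control; negative values denote stimulation.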

[10] = biological target: Type-1 angiotensin II receptor (Homo sapiens) (UniProt P30556); experiment: Inhibition of AT1 receptor (unknown origin) at 10 uM relative to control; procedure, shortened: as §3
[11] = biological target: T1, Voltage-gated L-type calcium channel (Homo sapiens, UniProt O60840+Q01668+Q13698+Q13936); experiment: Inhibition of Calcium channel L-type (unknown origin) at 10 uM in presence of dihydropyridine relative to control; assay type: protein assay; conditions: probe dihydropyridine; procedure, shortened: as §3
[12] = biological target: T1, Voltage-gated L-type calcium channel; experiment: Inhibition of Calcium channel L-type (unknown origin) at 10 uM in presence of phenylalkylamine relative to control; assay type: protein assay; conditions: probe phenylalkylamine; procedure, shortened: as §3
[13] = biological target: Cannabinoid receptor 1 (Homo sapiens) (UniProt P21554); experiment: Inhibition of CB1 receptor (unknown origin) at 10 uM relative to control; procedure, shortened: as §3
[14] = biological target: Cholecystokinin receptor type A (Homo sapiens) (UniProt P32238); experiment: Inhibition of CCK1 receptor (unknown origin) at 10 uM relative to control; procedure, shortened: as §3
[15] = biological target: Gastrin/cholecystokinin type B receptor (Homo sapiens) (UniProt P32239); experiment: Inhibition of CCK2 receptor (unknown origin) at 10 uM relative to control; procedure, shortened: as §3
[16] = biological target: D(1A) dopamine receptor (Homo sapiens) (UniProt P21728); experiment: Inhibition of Dopamine D1 receptor (unknown origin) at 10 uM relative to control; procedure, shortened: as §3
Homo sapiens [17] = species: Homo sapiens; experiment: Inhibition of GABAB1B receptor (unknown origin) at 10 uM relative to control
Procedure, shortened: (§4)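 Part of a 98-target external biochemical selectivity panel that used radioligand/receptor binding-type assays. Compound tested once at 10 µM. Results are reported as % inhibition versus control; negative values mean stimulation of receptor activity.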

[18] = biological target: T2, Glutamate [NMDA] receptor (Homo sapiens) (UniProt Q05586+Q12879+Q13224+O15399+O60391+Q14957+Q8TCU5); experiment: Inhibition of Glutamate NMDA receptor (unknown origin) at 10 uM relative to control; assay type: protein-complex assay; procedure, shortened: as §4
[19] = biological target: T2, Glutamate [NMDA] receptor (Homo sapiens); experiment: Inhibition of Glutamate NMDA receptor (unknown origin) at 10 uM in presence of phencyclidine to control; assay type: protein-complex assay; procedure, shortened: as §4
Homo sapiens [20] = species: Homo sapiens; experiment: Inhibition of strychnine-Glycine receptor (unknown origin) at 10 uM relative to control; procedure, shortened: as §2
[21] = biological target: Histamine H2 receptor (Homo sapiens) (UniProt P25021); experiment: Inhibition of Histamine H2 receptor (unknown origin) at 10 uM relative to control; procedure, shortened: as §4
[22] = biological target: Insulin receptor (Homo sapiens) (UniProt P06213); experiment: Inhibition of Insulin receptor (unknown origin) at 10 uM relative to control; procedure, shortened: as §4
[23] = biological target: Delta-type opioid receptor (Homo sapiens) (UniProt P41143); experiment: Inhibition of opioid delta receptor (unknown origin) at 10 uM relative to control; procedure, shortened: as §2
[24] = biological target: Thromboxane A2 receptor (Homo sapiens) (UniProt P21731); experiment: Inhibition of Thromboxane A2 receptor (unknown origin) at 10 uM relative to control; procedure, shortened: as §2
[25] = biological target: Sodium-dependent serotonin transporter (Homo sapiens) (UniProt P31645); experiment: Inhibition of SERT receptor (unknown origin) at 10 uM relative to control; procedure, shortened: as §4
[26] = biological target: Vasopressin V2 receptor (Homo sapiens) (UniProt P30518); experiment: Inhibition of Vasopressin V2 receptor (unknown origin) at 10 uM relative to control; procedure, shortened: as §2
Mus musculus [27] = experiment: Antipsychotic activity in C57BL/6N mouse assessed as increase in c-fos positive cells in dorsomedial striatum at 30 mg/kg, po measured for 2 hrs by immunohistochemistry analysis; assay type: functional, organism-based
Mus musculus [28] = experiment: Antipsychotic activity in C57BL/6N mouse assessed as increase in Egr-2 mRNA expression at 3 to 100 mg/kg, po measured for 1 hr by qPCR analysis; assay type: functional, organism-based; conditions: dose 3-100 mg/kg
Procedure, shortened: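 Mice dosed orally at 3–100 mg/kg or vehicle. Tissues taken 1 h post-dose, NAc shell and striatum dissected, frozen on dry ice. IEG mRNA quantified by qPCR (absolute or ΔΔCt); n = 5–6; mean ± SEM.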

Rattus norvegicus = experiment: Pro-cognitive activity in Long-Evans rat assessed as increase in exploration time for novel object at 3 to 10 mg/kg, po measured after 3 mins by NORT test; assay type: functional, organism-based; conditions: dose 3-10 mg/kg
Procedure, shortened: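 Male Long-Evans rats (7 weeks) were habituated to a 40 × 40 × 50 cm box for 10 min. The acquisition trial was 3 min with two identical objects. Oral dosing at 3 or 10 mg/kg followed immediately after acquisition. The 3-min retention trial, with one familiar and one novel object, ran 48 h later. Exploration was hand-scored by a blinded scorer, and NDI = novel/total × 100. n = 10.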

Mus musculus [29] = experiment: Antipsychotic activity in C57BL/6N mouse assessed as increase in c-fos positive cells in entorhinal cortex at 30 mg/kg, po measured for 2 hrs by immunohistochemistry analysis; assay type: functional, organism-based

Gastrin/cholecystokinin type B receptor (Homo sapiens), sequence (P32239 whole entry): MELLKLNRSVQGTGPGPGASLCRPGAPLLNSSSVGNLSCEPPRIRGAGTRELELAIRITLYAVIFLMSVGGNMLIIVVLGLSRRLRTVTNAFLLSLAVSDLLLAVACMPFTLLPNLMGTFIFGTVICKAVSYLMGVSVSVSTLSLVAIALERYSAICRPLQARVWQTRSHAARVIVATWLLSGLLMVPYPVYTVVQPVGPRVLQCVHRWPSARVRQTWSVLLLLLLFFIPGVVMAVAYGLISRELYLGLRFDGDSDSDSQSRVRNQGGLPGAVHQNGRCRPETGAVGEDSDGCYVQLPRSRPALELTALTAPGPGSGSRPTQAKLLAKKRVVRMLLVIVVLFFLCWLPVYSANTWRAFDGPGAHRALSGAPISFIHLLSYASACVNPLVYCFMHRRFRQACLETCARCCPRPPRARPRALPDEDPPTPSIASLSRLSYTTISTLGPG
Adenosine receptor A1 (Homo sapiens), sequence (P30542 whole entry): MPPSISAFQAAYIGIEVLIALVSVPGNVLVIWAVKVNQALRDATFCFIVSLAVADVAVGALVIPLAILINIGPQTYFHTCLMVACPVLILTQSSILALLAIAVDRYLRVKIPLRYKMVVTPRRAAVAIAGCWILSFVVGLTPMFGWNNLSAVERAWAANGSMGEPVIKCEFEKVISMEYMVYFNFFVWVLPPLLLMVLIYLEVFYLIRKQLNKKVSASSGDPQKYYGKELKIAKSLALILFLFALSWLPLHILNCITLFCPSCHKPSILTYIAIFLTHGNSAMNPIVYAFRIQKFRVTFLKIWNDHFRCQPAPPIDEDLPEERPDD
Insulin receptor (Homo sapiens), sequence (P06213 28-758 limits assumed): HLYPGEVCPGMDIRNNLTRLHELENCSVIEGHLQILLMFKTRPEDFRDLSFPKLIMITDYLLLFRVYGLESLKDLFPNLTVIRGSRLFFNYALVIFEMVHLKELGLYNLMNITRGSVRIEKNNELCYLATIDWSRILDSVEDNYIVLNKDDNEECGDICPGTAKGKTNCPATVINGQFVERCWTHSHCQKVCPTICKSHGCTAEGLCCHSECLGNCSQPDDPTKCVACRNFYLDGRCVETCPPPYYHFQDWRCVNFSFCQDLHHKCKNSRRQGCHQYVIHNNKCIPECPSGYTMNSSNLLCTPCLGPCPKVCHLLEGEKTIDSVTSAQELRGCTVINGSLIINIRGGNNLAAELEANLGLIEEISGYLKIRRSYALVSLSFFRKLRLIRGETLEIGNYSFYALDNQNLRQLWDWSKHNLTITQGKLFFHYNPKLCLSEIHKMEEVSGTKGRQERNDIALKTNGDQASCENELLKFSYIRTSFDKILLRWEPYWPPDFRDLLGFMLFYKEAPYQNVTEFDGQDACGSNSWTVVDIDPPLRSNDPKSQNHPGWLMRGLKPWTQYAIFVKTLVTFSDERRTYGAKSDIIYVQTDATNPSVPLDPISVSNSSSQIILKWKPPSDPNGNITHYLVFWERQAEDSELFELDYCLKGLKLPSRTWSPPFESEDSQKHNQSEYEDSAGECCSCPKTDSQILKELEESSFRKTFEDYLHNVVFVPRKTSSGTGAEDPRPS
Insulin receptor (Homo sapiens), sequence (P06213 763-1382 limits assumed): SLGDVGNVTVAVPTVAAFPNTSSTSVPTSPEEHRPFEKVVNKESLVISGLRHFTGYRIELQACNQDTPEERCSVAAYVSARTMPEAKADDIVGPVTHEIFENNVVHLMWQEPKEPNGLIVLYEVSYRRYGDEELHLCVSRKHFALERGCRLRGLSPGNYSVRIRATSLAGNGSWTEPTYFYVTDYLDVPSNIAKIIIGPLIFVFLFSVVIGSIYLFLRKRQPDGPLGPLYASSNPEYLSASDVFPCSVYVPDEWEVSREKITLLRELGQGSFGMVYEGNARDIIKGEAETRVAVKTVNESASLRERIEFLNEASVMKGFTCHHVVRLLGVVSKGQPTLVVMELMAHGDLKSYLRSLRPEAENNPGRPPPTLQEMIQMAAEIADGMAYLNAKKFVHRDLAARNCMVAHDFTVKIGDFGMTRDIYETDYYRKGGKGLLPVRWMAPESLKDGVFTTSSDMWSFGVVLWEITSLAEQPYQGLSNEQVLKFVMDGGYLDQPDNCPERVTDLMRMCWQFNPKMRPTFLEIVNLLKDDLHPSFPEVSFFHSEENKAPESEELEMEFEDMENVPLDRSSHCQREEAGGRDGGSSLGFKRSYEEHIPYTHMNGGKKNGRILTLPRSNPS
Thromboxane A2 receptor (Homo sapiens), sequence (P21731 whole entry): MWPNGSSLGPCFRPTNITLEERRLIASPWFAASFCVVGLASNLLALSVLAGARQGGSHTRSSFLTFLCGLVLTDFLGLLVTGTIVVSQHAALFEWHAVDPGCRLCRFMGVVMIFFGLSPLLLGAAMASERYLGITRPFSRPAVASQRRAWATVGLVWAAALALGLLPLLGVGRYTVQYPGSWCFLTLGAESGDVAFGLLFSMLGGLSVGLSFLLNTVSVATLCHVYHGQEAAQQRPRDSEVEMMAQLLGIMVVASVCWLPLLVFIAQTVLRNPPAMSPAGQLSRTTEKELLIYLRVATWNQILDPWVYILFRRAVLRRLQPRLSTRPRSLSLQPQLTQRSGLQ
Histamine H2 receptor (Homo sapiens), sequence (P25021 whole entry): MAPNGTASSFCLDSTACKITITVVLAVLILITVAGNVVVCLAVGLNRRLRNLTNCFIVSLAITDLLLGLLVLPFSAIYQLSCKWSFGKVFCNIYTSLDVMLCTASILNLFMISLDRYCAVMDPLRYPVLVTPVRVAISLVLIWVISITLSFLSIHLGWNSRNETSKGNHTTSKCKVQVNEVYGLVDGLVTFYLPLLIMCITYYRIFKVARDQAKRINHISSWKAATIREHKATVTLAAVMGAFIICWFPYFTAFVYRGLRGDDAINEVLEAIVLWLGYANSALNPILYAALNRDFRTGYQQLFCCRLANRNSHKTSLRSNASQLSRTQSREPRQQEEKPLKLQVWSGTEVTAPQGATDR
Delta-type opioid receptor (Homo sapiens), sequence (P41143 whole entry): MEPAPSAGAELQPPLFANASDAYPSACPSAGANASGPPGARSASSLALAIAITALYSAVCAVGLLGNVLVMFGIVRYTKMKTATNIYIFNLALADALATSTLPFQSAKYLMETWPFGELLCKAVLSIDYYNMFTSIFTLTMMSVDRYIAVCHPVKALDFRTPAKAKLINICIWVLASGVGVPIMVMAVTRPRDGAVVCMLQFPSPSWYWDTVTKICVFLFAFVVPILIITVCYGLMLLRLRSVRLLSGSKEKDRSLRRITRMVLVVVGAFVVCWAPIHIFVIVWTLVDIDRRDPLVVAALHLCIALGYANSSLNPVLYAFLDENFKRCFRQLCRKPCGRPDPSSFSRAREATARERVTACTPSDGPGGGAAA
G-protein coupled receptor 52, sequence (Q9Y2T5 whole entry): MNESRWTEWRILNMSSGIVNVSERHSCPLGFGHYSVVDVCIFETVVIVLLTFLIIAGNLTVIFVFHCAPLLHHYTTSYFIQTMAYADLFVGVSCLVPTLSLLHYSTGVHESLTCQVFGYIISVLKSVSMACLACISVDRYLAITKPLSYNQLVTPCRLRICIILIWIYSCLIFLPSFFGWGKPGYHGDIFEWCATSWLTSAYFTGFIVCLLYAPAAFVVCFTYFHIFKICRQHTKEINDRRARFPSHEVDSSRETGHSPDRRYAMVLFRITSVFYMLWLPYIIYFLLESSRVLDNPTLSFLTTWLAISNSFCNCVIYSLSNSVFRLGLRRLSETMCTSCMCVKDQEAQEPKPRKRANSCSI
Vasopressin V2 receptor (Homo sapiens), sequence (P30518 whole entry): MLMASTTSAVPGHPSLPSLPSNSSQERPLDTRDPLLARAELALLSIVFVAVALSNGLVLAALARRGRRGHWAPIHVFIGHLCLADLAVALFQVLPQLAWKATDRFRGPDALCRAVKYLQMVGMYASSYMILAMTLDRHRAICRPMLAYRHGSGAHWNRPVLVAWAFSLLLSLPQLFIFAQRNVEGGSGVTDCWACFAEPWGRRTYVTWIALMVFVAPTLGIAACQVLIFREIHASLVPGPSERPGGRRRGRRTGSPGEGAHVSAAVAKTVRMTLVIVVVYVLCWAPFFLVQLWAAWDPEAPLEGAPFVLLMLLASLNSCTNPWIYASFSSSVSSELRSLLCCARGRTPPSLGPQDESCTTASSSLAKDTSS
Cholecystokinin receptor type A (Homo sapiens), sequence (P32238 whole entry): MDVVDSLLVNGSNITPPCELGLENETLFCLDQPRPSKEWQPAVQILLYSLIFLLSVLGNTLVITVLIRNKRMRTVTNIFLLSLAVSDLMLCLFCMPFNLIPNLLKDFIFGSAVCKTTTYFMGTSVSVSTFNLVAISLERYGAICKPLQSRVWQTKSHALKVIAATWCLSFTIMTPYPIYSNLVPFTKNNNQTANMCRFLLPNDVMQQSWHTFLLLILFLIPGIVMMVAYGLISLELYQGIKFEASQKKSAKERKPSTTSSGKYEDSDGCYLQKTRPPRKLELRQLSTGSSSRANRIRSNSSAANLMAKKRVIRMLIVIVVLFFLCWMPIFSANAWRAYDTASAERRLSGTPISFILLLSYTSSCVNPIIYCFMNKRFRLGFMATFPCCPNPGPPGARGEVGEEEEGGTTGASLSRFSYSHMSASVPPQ
MAO-B (amine oxidase [flavin-containing] B), sequence (P27338 whole entry): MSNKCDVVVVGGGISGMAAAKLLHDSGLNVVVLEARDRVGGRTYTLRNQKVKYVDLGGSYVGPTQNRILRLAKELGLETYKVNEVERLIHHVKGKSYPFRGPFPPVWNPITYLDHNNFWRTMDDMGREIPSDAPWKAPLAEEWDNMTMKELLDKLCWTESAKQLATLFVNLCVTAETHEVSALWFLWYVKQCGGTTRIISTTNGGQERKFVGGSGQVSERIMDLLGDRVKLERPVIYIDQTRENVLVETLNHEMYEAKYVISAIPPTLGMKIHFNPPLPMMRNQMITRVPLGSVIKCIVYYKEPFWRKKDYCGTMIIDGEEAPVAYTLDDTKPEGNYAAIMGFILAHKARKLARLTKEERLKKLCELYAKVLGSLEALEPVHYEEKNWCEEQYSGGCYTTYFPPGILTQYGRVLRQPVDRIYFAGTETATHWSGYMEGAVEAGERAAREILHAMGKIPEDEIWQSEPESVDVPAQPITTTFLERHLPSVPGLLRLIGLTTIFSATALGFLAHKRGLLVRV

SMILES: Cc1cc(-n2nc(Cc3cc(F)cc(C(F)(F)F)c3)nc2C)ccc1C(N)=O [TP-024]
- pEC50 [1]: 7.03
- inhibition [2]: -5%
- inhibition at 10 µM [3]: 26%
- inhibition [4]: 7%
- inhibition [5]: 28%
- inhibition [6]: 17%
- inhibition (Homo sapiens [7]): -1%
- inhibition [8]: 0%
- inhibition [9]: 33%
- inhibition [10]: 9%
- inhibition at 10 µM [11]: -2%
- inhibition at 10 µM [12]: -6%
- inhibition [13]: -4%
- inhibition [14]: 6%
- inhibition [15]: 0%
- inhibition [16]: 7%
- inhibition (Homo sapiens [17]): 2%
- inhibition [18]: -7%
- inhibition [19]: 4%
- inhibition (Homo sapiens [20]): -4%
- inhibition [21]: 2%
- inhibition [22]: -9%
- inhibition [23]: 4%
- inhibition [24]: -6%
- inhibition [25]: 8%
- inhibition [26]: -1%
- Activity (Mus musculus [27]): Active
- Activity (Mus musculus [28]): Active
- Activity (Rattus norvegicus): Active
- Activity (Mus musculus [29]): Active
